ChEMBL document CHEMBL2407061, “Medicinal chemistry of dihydropyran-based medium ring macrolides related to aspergillides: selective inhibition of PI3Kα” (J Med Chem, 2013)
Active and inactive are the calls of the source. The calls are words filed in the database; no cut-off is given here.

Experiments:
HL-60 [1] = experiment: Antiproliferative activtiy against human HL60 cells assessed as growth inhibition after 48 hrs by MTT assay; format: functional, cell-based; details: HL-60, 48 h
Summary of the method: (§1)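 15000 cells per well in 200µl medium, exposed to a range of concentrations for 48 h (compounds in DMSO, diluted in complete medium). MTT (20µl of 2.5 mg/ml) added for 2 h at 37°C, formazan dissolved in DMSO, OD read at 570 nm. Viability = OD test/OD control ×100. IC50 taken from the concentration–survival curve after blank subtraction.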

PC-3 = experiment: Antiproliferative activtiy against human PC3 cells assessed as growth inhibition after 48 hrs by MTT assay; format: functional, cell-based; details: PC-3, 48 h; summary of the method: as §1
A-375 = experiment: Antiproliferative activtiy against human A375 cells assessed as growth inhibition after 48 hrs by MTT assay; format: functional, cell-based; details: A-375, 48 h; summary of the method: as §1
HL-60 [2] = experiment: Induction of apoptosis in human HL60 cells assessed as mitochondrial membrane potential loss after 6 hrs by RH 123 staining-based flow cytometer analysis; format: functional, cell-based
Summary of the method: (§2)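 1×10^6 HL-60 cells in 12-well plates, exposed to 5, 10 or 20 µM for 6 h. Rhodamine 123 added 30 min before the end. Cells collected at 400 g, washed once in PBS, and fluorescence read in the FL-1 channel of a flow cytometer.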

HL-60 [3] = experiment: Induction of apoptosis in human HL60 cells assessed as late apoptotic cells at 10 uM after 6 hrs by Annexine V/propidium iodide staining-based FACS flow cytometry analysis (reference value: 2%); format: functional
HL-60 [4] = experiment: Induction of apoptosis in human HL60 cells assessed as late apoptotic cells at 5 uM after 6 hrs by Annexine V/propidium iodide staining-based FACS flow cytometry analysis (reference value: 2%); format: functional
HL-60 [5] = experiment: Cell cycle arrest in human HL60 cells assessed as accumulation at G0/G1 phase at 10 uM after 6 hrs using by propidium iodide staining by FACS analysis (reference value: 6%); format: functional
HL-60 [6] = experiment: Cell cycle arrest in human HL60 cells assessed as accumulation at G0/G1 phase at 20 uM after 6 hrs using by propidium iodide staining by FACS analysis (reference value: 6%); format: functional
HL-60 [7] = experiment: Induction of apoptosis in human HL60 cells assessed as change in cell morphology after 6 hrs
HL-60 [8] = experiment: Induction of apoptosis in human HL60 cells assessed as decrease in expression of cytochrome c in mitochondrial fraction after 6 hrs by Western blot analysis; format: functional, cell-based
Summary of the method: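 4×10^6 HL-60 cells treated for 6 h. Cytosolic fraction from a 2 min digitonin lysis then 12000g spin; mitochondrial fraction lysed in RIPA. Cytochrome c detected by western blot, with COX IV as the mitochondrial loading control and β-actin as the cytosolic loading control.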

HL-60 [9] = experiment: Induction of apoptosis in human HL60 cells assessed as late apoptotic cells at 20 uM after 6 hrs by Annexine V/propidium iodide staining-based FACS flow cytometry analysis (reference value: 2%); format: functional
HL-60 [10] = experiment: Induction of apoptosis in human HL60 cells assessed as early apoptotic cells at 5 uM after 6 hrs by Annexine V/propidium iodide staining-based FACS flow cytometry analysis (reference value: 4%); format: functional
[11] = target: Phosphatidylinositol 4,5-bisphosphate 3-kinase catalytic subunit alpha isoform (Homo sapiens) (UniProt P42336); experiment: Inhibition of PI3K p110 alpha in human HL60 cells assessed as inhibition of AKT phosphorylation at T308 by Western blotting analysis; format: cell-based; details: HL-60
Summary of the method: (§3)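 Treated and untreated HL-60 cells spun at 400g at 4°C, washed in PBS and lysed in RIPA buffer for whole-cell lysate. 60 µg protein per lane run on SDS-PAGE and probed with primary antibodies. ECL chemiluminescence detection, with β-actin as the loading control.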

HL-60 [12] = experiment: Induction of apoptosis in human HL60 cells assessed as mitochondrial membrane potential loss at 20 uM after 6 hrs by RH 123 staining-based flow cytometer analysis (reference value: 6%); format: functional; summary of the method: as §2
HL-60 [13] = experiment: Induction of apoptosis in human HL60 cells assessed as mitochondrial membrane potential loss at 10 uM after 6 hrs by RH 123 staining-based flow cytometer analysis (reference value: 6%); format: functional; summary of the method: as §2
[14] = target: Phosphatidylinositol 4,5-bisphosphate 3-kinase catalytic subunit alpha isoform (Homo sapiens) (UniProt P42336); experiment: Inhibition of PI3K p110 alpha in human HL60 cells by Western blotting analysis; format: cell-based; details: HL-60; summary of the method: as §3
HL-60 [15] = experiment: Inhibition of human ERK 1/2 expression in human HL60 cells by Western blotting analysis; format: functional, cell-based; summary of the method: as §3
HL-60 [16] = experiment: Induction of apoptosis in human HL60 cells assessed as blebbing and shrinkage of cells at 5 to 20 uM after 6 hrs by phase contrast microscopy
[17] = target: Phosphatidylinositol 4,5-bisphosphate 3-kinase catalytic subunit alpha isoform (Homo sapiens) (UniProt P42336); experiment: Inhibition of PI3K p110 alpha in human HL60 cells assessed as inhibition of AKT phosphorylation at AKT S473 by Western blotting analysis; format: cell-based; details: HL-60; summary of the method: as §3
[18] = target: Phosphatidylinositol 4,5-bisphosphate 3-kinase catalytic subunit alpha isoform (Homo sapiens) (UniProt P42336); experiment: Inhibition of PI3K p110 alpha in human HL60 cells assessed as PARP 1 clevage by Western blotting analysis; format: cell-based; details: HL-60; summary of the method: as §3
HL-60 [19] = experiment: Induction of apoptosis in human HL60 cells assessed as early apoptotic cells at 10 uM after 6 hrs by Annexine V/propidium iodide staining-based FACS flow cytometry analysis (reference value: 4%); format: functional
[20] = Cytotoxicity against human FR2 cells after 48 hrs by MTT assay; format: cell-based; details: FR2, 48 h; summary of the method: as §1
HL-60 [21] = experiment: Cell cycle arrest in human HL60 cells assessed as accumulation at G0/G1 phase at 5 uM after 6 hrs using by propidium iodide staining by FACS analysis (reference value: 6%); format: functional
HL-60 [22] = experiment: Induction of apoptosis in human HL60 cells assessed as early apoptotic cells at 20 uM after 6 hrs by Annexine V/propidium iodide staining-based FACS flow cytometry analysis (reference value: 4%); format: functional
[23] = target: Phosphatidylinositol 4,5-bisphosphate 3-kinase catalytic subunit alpha isoform (Homo sapiens) (UniProt P42336); experiment: Inhibition of PI3K p110 alpha in human HL60 cells assessed as effect on total AKT level by Western blotting analysis; format: cell-based; details: HL-60; summary of the method: as §3
HL-60 [24] = experiment: Induction of apoptosis in human HL60 cells assessed as change in nuclear morphology at 5 to 20 uM after 6 hrs by Hoechst 33258 staining-based inverted fluorescence analysis; format: functional, cell-based
Summary of the method: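 HL-60 cells exposed for 6 h. Spun at 400 g, washed twice in PBS, stained 30 min at room temperature under subdued light with Hoechst 33258 (10 µg/ml in citrate/phosphate buffer with 0.05% Tween 20). Mounted in PBS:glycerol 1:1 and viewed by UV-excitation fluorescence microscopy for nuclear changes and apoptotic bodies.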

[25] = target: Phosphatidylinositol 4,5-bisphosphate 3-kinase catalytic subunit alpha isoform (Homo sapiens) (UniProt P42336); experiment: Inhibition of PI3K p110 alpha in human HL60 cells assessed as inhibition of GSK3 beta phosphorylation by Western blotting analysis; format: cell-based; details: HL-60; summary of the method: as §3
[26] = target: Phosphatidylinositol 4,5-bisphosphate 3-kinase catalytic subunit alpha isoform (Homo sapiens) (UniProt P42336); experiment: Inhibition of PI3K p110 alpha in human HL60 cells assessed as inhibition of mTOR phosphorylation by Western blotting analysis; format: cell-based; details: HL-60; summary of the method: as §3
HL-60 [27] = experiment: Induction of apoptosis in human HL60 cells assessed as mitochondrial membrane potential loss at 5 uM after 6 hrs by RH 123 staining-based flow cytometer analysis (reference value: 6%); format: functional; summary of the method: as §2
[28] = target: Phosphatidylinositol 4,5-bisphosphate 3-kinase catalytic subunit alpha isoform (Homo sapiens) (UniProt P42336); experiment: Inhibition of PI3K p110 alpha in human HL60 cells assessed as caspase 3 clevage by Western blotting analysis; format: cell-based; details: HL-60; summary of the method: as §3

Chain of Phosphatidylinositol 4,5-bisphosphate 3-kinase catalytic subunit alpha isoform (Homo sapiens) (P42336 whole entry, canonical isoform): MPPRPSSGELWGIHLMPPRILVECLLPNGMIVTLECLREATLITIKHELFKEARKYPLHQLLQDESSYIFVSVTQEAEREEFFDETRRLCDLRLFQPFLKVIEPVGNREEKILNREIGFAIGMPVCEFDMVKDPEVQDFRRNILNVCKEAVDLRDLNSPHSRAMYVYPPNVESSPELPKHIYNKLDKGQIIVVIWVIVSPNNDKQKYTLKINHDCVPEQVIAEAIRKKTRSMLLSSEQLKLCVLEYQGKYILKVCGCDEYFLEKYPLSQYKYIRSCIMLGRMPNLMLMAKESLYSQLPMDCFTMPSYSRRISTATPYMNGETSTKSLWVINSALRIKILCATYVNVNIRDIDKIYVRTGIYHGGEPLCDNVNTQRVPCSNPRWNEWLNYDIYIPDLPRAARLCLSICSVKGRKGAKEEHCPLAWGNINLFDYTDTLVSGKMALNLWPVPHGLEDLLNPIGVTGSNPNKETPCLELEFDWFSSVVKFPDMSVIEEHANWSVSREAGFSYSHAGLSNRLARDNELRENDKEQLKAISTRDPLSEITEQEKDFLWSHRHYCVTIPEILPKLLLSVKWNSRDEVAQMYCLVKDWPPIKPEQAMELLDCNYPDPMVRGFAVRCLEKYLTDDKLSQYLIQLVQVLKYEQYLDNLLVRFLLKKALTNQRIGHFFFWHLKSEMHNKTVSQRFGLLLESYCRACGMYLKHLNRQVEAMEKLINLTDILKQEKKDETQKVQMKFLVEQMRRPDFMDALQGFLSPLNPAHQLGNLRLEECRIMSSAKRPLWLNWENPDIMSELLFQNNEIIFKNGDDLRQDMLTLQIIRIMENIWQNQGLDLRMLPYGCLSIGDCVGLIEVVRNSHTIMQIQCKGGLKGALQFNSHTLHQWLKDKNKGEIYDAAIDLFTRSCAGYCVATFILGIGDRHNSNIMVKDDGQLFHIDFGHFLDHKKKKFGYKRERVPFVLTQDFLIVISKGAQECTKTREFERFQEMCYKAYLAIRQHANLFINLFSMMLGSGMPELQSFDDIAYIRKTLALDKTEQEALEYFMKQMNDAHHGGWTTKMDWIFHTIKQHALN

With `C[C@H]1CCC/C=C/[C@H]2CC[C@H](O)[C@H](CC(=O)O1)O2` the IC50 (HL-60 [1]) was 32.8 µM.
`O=C1C[C@@H]2O[C@@H](C=C[C@@H]2O)C/C=C\C[C@H](c2ccc(F)cc2)O1` showed an IC50 (PC-3) of 35.8 µM, an IC50 (HL-60 [1]) of 40.2 µM and an IC50 (A-375) of 20.8 µM.
Compound `COc1ccc(CO[C@H]2C=C[C@H]3C/C=C\C[C@H](c4ccc5ccccc5c4)OC(=O)C[C@@H]2O3)cc1` has an IC50 (PC-3) of 45.4 µM, an IC50 (HL-60 [1]) of 10.2 µM and an IC50 (A-375) of over 100 µM.
For `CO[C@H]1C=C[C@H]2C/C=C\C[C@H](c3ccc(Br)cc3)OC(=O)C[C@@H]1O2`, the IC50 (PC-3) was 15.8 µM, the IC50 (HL-60 [1]) was 10 µM and the IC50 (A-375) was 5.45 µM.
Compound `CCO[C@H]1C=C[C@H]2C/C=C\C[C@H](c3ccc(OC)cc3)OC(=O)C[C@@H]1O2` has an IC50 (PC-3) of 56 µM, an IC50 (HL-60 [1]) of 69.9 µM and an IC50 (A-375) of 62.7 µM.
`O=C1C[C@@H]2O[C@@H](C=C[C@@H]2O)C/C=C\C[C@H](c2ccc3ccccc3c2)O1` gave an IC50 (PC-3) of 21.5 µM, an IC50 (HL-60 [1]) of 30.9 µM and an IC50 (A-375) of 50 µM.
For `COc1ccc(CO[C@H]2C=C[C@H]3C/C=C\C[C@H](c4ccc(F)cc4)OC(=O)C[C@@H]2O3)cc1`, the IC50 (PC-3) was 2.23 µM, the IC50 (HL-60 [1]) was 8.83 µM and the IC50 (A-375) was 4.76 µM.
Work on `C[C@H]1CCC/C=C/[C@H]2CC[C@H](O)[C@@H](CC(=O)O1)O2` yielded an IC50 (HL-60 [1]) of 81.2 µM.
With `CCO[C@H]1C=C[C@H]2C/C=C\C[C@H](c3ccc(Cl)cc3)OC(=O)C[C@@H]1O2` the IC50 (PC-3) was 9.16 µM, the IC50 (HL-60 [1]) was 5.7 µM and the IC50 (A-375) was 4.9 µM.
Work on `CCO[C@H]1C=C[C@H]2C/C=C\CC[C@H](C)OC(=O)C[C@@H]1O2` yielded an IC50 (PC-3) of 78 µM, an IC50 (HL-60 [1]) of 69.7 µM and an IC50 (A-375) of 57 µM.
In the case of `CO[C@H]1C=C[C@H]2C/C=C\C[C@H](c3ccc(-c4ccccc4C(F)(F)F)cc3)OC(=O)C[C@@H]1O2`, the Activity (HL-60 [2]) is reported as “Dose-dependent effect”, the IC50 (PC-3) is reported as 7.36 µM and the Activity (HL-60 [3]) is reported as 4%. It also gave an Activity (HL-60 [4]) of 3%, an Activity (HL-60 [5]) of 30% and an Activity (HL-60 [6]) of 37%. The Activity (HL-60 [7]) was “Dose-dependent effect”, the Activity (HL-60 [8]) was “Active” and the Activity (HL-60 [9]) was 4%. For the same compound, the Activity (HL-60 [10]) was 25%, the inhibition [11] was “Active” and the Activity (HL-60 [12]) was 62%. The Activity (HL-60 [13]) was 36%, the inhibition [14] was “Active” and the inhibition (HL-60 [15]) was “inactive”. For the same compound, the Activity (HL-60 [16]) was “Active”, the inhibition [17] was “Active” and the inhibition [18] was “Dose-dependent effect”. For the same compound, the Activity (HL-60 [19]) was 32%, the IC50 [20] was at least 100 µM and the Activity (HL-60 [21]) was 24%. The IC50 (HL-60 [1]) was 1.1 µM, the Activity (HL-60 [22]) was 37% and the inhibition [23] was “inactive”. For the same compound, the Activity (HL-60 [24]) was “Dose-dependent effect”, the inhibition [25] was “Active” and the IC50 (A-375) was 9.64 µM. For the same compound, the inhibition [26] was “Active”, the Activity (HL-60 [27]) was 21% and the inhibition [28] was “Dose-dependent effect”.
